Test results as given in ChEMBL document CHEMBL1275410, “Synergy between polyethylenimine and different families of antibiotics against a resistant clinical isolate of Pseudomonas aeruginosa” (2008).
≈ marks a conversion by molar mass, not a printed value. Calls of active or inactive are those of the source. The rule behind the calls is not given here.

What was measured:
Format in all cases: functional
Pseudomonas aeruginosa [1] = assay: Antibacterial activity against Pseudomonas aeruginosa 100609 after 20 hrs by broth microdilution assay
Summary of the method: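 Broth microdilution in TSB per CLSI: a 5 × 10^5 CFU/ml inoculum (OD660 0.02) was added to serial twofold antibiotic dilutions. Plates were shaken at 37°C for 20 h. MIC was the lowest concentration with no visible growth, determined in triplicate.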

Pseudomonas aeruginosa [2] = assay: FIC index, ratio of MIC for Pseudomonas aeruginosa 100609 in presence of 250 ug/ml polyethylenimine to MIC for Pseudomonas aeruginosa 100609
Pseudomonas aeruginosa [3] = assay: FIC index, ratio of MIC for Pseudomonas aeruginosa 25619 in presence of 250 ug/ml polyethylenimine to MIC for Pseudomonas aeruginosa 25619
Summary of the method: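 Checkerboard combination of PEI (mean MW 10 kDa) with antibiotic against P. aeruginosa ATCC 25619, in TSB inoculated at about 5 × 10^5 CFU/ml, run in triplicate. ΣFIC was derived from the combination; 0.5 to 2.0 is read as indifference and ≥4.0 as antagonism.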

Pseudomonas aeruginosa [4] = assay: Antibacterial activity against Pseudomonas aeruginosa 100609 assessed as reduction in bacterial count at 0.25 times MIC after 9 hrs by time-kill assay in presence of 250 ug/ml polyethylenimine relative to control
Summary of the method: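 Time-kill assay: TSB was seeded from a 17-h preculture to 5 × 10^7 CFU/ml (set by OD660). Antibiotic was at 25% of MIC, with PEI at a final 250 nM (legend gives 250 μg/ml). Controls were PEI alone, antibiotic alone and bacteria alone. Viable counts on LB agar were taken at 0, 1.5, 3, 6 and 9 h, in triplicate. Synergy was a ≥2.0 mean log10 CFU/ml drop versus antibiotic alone.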

[5] = Pseudomonas aeruginosa, 100609, 20 h

Molecule | MIC (Pseudomonas aeruginosa [1]; [5]) | fractional inhibitory concentration index (FICI) (Pseudomonas aeruginosa [2]) | fractional inhibitory concentration index (FICI) (Pseudomonas aeruginosa [3]) | fold change (FC) (Pseudomonas aeruginosa [4]) | Activity (Pseudomonas aeruginosa [4]) | MIC (Pseudomonas aeruginosa [1])
CC1(C)S[C@@H]2[C@H](NC(=O)[C@H](N)c3ccccc3)C(=O)N2[C@H]1C(=O)O [AMPICILLIN] | 2240 µg/mL (≈ 6410 µM) |  |  |  |  | 
CC1(C)S[C@@H]2[C@H](NC(=O)C(C(=O)O)c3ccccc3)C(=O)N2[C@H]1C(=O)O (some centres undefined) [CARBENICILLIN] | 2240 µg/mL (≈ 5920 µM) |  |  |  |  | 
CO/N=C(\C(=O)N[C@@H]1C(=O)N2C(C(=O)O)=C(COC(C)=O)CS[C@H]12)c1csc(N)n1 [CEFOTAXIME] | 960 µg/mL (≈ 2110 µM) | 0.14 |  |  |  | 
CC(C)(O/N=C(\C(=O)N[C@@H]1C(=O)N2C(C(=O)[O-])=C(C[n+]3ccccc3)CS[C@H]12)c1csc(N)n1)C(=O)O [CEFTAZIDIME] | 400 µg/mL (≈ 732 µM) | 0.04 | 0.09 | 100000 |  | 
O=C(N[C@H](CO)[C@H](O)c1ccc([N+](=O)[O-])cc1)C(Cl)Cl [CHLORAMPHENICOL] | 100 µg/mL (≈ 309 µM) | 0.41 |  | 100000 |  | 
O=C(O)c1cn(C2CC2)c2cc(N3CCNCC3)c(F)cc2c1=O [CIPROFLOXACIN] | 30 µg/mL (≈ 90.5 µM) | 1 |  |  |  | 
CC[C@H]1OC(=O)[C@H](C)[C@@H](O[C@H]2C[C@@](C)(OC)[C@@H](O)[C@H](C)O2)[C@H](C)[C@@H](O[C@@H]2O[C@H](C)C[C@H](N(C)C)[C@H]2O)[C@](C)(O)C[C@@H](C)C(=O)[C@H](C)[C@@H](O)[C@]1(C)O [ERYTHROMYCIN] | 140 µg/mL (≈ 191 µM) | 1 |  |  |  | 
NC[C@@H]1O[C@@H](O[C@H]2[C@H](O)[C@@H](O[C@H]3O[C@H](CO)[C@@H](O)[C@H](N)[C@H]3O)[C@H](N)C[C@@H]2N)[C@@H](O)[C@H](O)[C@H]1O [KANAMYCIN A] | 1600 µg/mL (≈ 3300 µM) | 1.21 |  |  |  | 
CCn1cc(C(=O)O)c(=O)c2cc(F)c(N3CCNCC3)cc21 [NORFLOXACIN] | 15 µg/mL (≈ 47 µM) | 0.68 |  |  |  | 
CO[C@@H]1[C@@H](OC(N)=O)[C@@H](O)[C@H](Oc2ccc3c(O)c(NC(=O)c4ccc(O)c(CC=C(C)C)c4)c(=O)oc3c2C)OC1(C)C [NOVOBIOCIN] | 1600 µg/mL (≈ 2610 µM) | 0.1 | 0.35 | 100000000 |  | 
CC1COc2c(N3CCN(C)CC3)c(F)cc3c(=O)c(C(=O)O)cn1c23 (centres undefined) [OFLOXACIN] | 10 µg/mL (≈ 27.7 µM) | 1 |  |  |  | 
CCN1CCN(C(=O)N[C@@H](C(=O)N[C@@H]2C(=O)N3[C@@H]2SC(C)(C)[C@@H]3C(=O)O)c2ccccc2)C(=O)C1=O [PIPERACILLIN] | 40 µg/mL (≈ 77.3 µM) |  |  |  |  | 
CO[C@H]1/C=C/O[C@@]2(C)Oc3c(C)c(O)c4c(O)c(c(/C=N/N5CCN(C)CC5)c(O)c4c3C2=O)NC(=O)/C(C)=C\C=C\[C@H](C)[C@H](O)[C@@H](C)[C@@H](O)[C@@H](C)[C@H](OC(C)=O)[C@@H]1C [RIFAMPIN] | 20 µg/mL (≈ 24.3 µM) | 0.05 |  | 100000 |  | 
CN(C)[C@@H]1C(O)=C(C(N)=O)C(=O)[C@@]2(O)C(O)=C3C(=O)c4c(O)cccc4[C@@](C)(O)[C@H]3C[C@@H]12 [TETRACYCLINE] | 20 µg/mL (≈ 45 µM) | 1 |  |  |  | 
CC1(C)S[C@@H]2[C@H](NC(=O)[C@H](C(=O)O)c3ccsc3)C(=O)N2[C@H]1C(=O)O [TICARCILLIN] | 1120 µg/mL (≈ 2910 µM) |  |  |  |  | 
NC[C@H]1O[C@H](O[C@H]2[C@H](O)[C@@H](O[C@H]3O[C@H](CO)[C@@H](O)[C@H](N)[C@H]3O)[C@H](N)C[C@@H]2N)[C@H](N)C[C@@H]1O [TOBRAMYCIN] | 50 µg/mL (≈ 107 µM) | 4.81 |  |  |  | 
CN[C@H](CC(C)C)C(=O)N[C@H]1C(=O)N[C@@H](CC(N)=O)C(=O)N[C@H]2C(=O)N[C@H]3C(=O)N[C@H](C(=O)N[C@H](C(=O)O)c4cc(O)cc(O)c4-c4cc3ccc4O)[C@H](O)c3ccc(c(Cl)c3)Oc3cc2cc(c3O[C@@H]2O[C@H](CO)[C@@H](O)[C@H](O)[C@H]2O[C@H]2C[C@](C)(N)[C@H](O)[C@H](C)O2)Oc2ccc(cc2Cl)[C@H]1O [VANCOMYCIN] | 1120 µg/mL (≈ 773 µM) | 3.4 |  |  | inactive | 
COLISTIN |  | 2.01 |  |  |  | 5 µg/mL
GENTAMICIN |  | 1.72 |  |  |  | 1120 µg/mL
POLYMYXIN B |  | 2.01 |  |  | inactive | 5 µg/mL
